Results published in the array DNA melting data of Ke et al. (doi:10.1101/2024.01.08.574731).

Experiments:
[1] = folding enthalpy; higher = less favourable; fluorescence melt of hairpins on a sequencing array, two-state fit; conditions: sodium 0.088 M
Procedure, shortened: (§1)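 Library hairpins on a sequenced MiSeq flow cell carried annealed Cy3 and quencher oligos, and their Cy3 fluorescence was imaged in 50 mM Na-HEPES pH 8.0 with 25 mM NaCl, in 2.5 °C steps up to 60 °C. Signals were normalised to Cy3 before quenching and to control constructs. Melting temperature and folding enthalpy were obtained from bootstrapped two-state fits, combined by inverse-variance weighting across four replicates, and the fitted temperatures were then raised by 9.35 °C to match UV melts.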

[2] = melting temperature; fluorescence melt of hairpins on a sequencing array, two-state fit, raised by 9.35 °C to match UV melts; conditions: sodium 0.088 M
Procedure, shortened: as §1

Sequence | folding enthalpy [1] [kcal/mol] | Tm [2] [°C]
GGGATTCGAAAGAAGCCC (((.(((....))).))) | -34.7 | 63.5
GGGATTGGAAACAACCCC (((.(((....))).))) | -28 | 42.4
GGGATTGGAAACAGTCCC ((((.((....)).)))) | -31.5 | 48.8
GGGCAAGGAAACTTACCC (((.(((....))).))) | -29.2 | 38.9
GGGCACACGAAAGTGCCC (((..(((....)))))) | -30.4 | 67.3
GGGCACGAAAGTGACCC ((((((....))).))) | -13.2 | 66.8
GGGCACGAAAGTGACCCC ((((((....)))..))) | -10.3 | 68.5
GGGCACGAAAGTGAGCCC ((((((....)))..))) | -32.9 | 56.7
GGGCACGAAAGTGCTCCC ((((((....)))..))) | -9.92 | 53.1
GGGCACGAAAGTGTCCC ((((((....))).))) | -16.5 | 65.1
GGGCACGAAAGTGTCCCC ((((((....)))..))) | -12 | 65.1
GGGCAGGCGAAAGCCCCC (((..(((....)))))) | -14.5 | 46
GGGCAGGGAAACCCACCC (((..((....))..))) | -24.5 | 34.8
GGGCAGGGAAACTTGCCC (((((.(....).))))) | -47.7 | 55.9
GGGCAGTCGAAAGACCCC (((..(((....)))))) | -21.6 | 41.7
GGGCATCGAAAGATTCCC (((.(((....))).))) | -27.7 | 47.5
GGGCATTCGAAAGAACCC (((..(((....)))))) | -14.2 | 29.5
GGGCCAACGAAAGTTCCC (((..(((....)))))) | -14.4 | 30.4
GGGCCACGAAAGTGACCC (((.(((....))).))) | -40.5 | 64.4
GGGCCAGGAAACCAGCCC ((((..(....)..)))) | -26.8 | 43.9
GGGCCAGGAAACTGGTCC ((.((((....)))).)) | -35 | 61.9
GGGCCCCGAAAGGGTCCC (((.(((....))).))) | -27.4 | 65.2
GGGCCCGAAAGGGTACCC ((((((....)))..))) | -15.1 | 57.3

Sequence | folding enthalpy [1] [kcal/mol] | Tm [2] [°C]
GGGCCGGCGAAAGCCCCC (((..(((....)))))) | -11.2 | 51
GGGCCTCGAAAGAGTCCC (((.(((....))).))) | -40.7 | 54.2
GGGCGACCGAAAGGTCCC (((..(((....)))))) | -13 | 49.8
GGGCGAGGAAACTCACCC (((.(((....))).))) | -41 | 49.6
GGGCGCGGAAACACGCCC (((((.(....).))))) | -34 | 66.5
GGGCGCGGAAACGCACCC (((.(((....))).))) | -43.8 | 62.6
GGGCGGACGAAAGTCCCC (((..(((....)))))) | -13.8 | 50.6
GGGCGGCCGAAAGGCCCC (((..(((....)))))) | -10.4 | 57.1
GGGCGGCGAAAGCCACCC (((.(((....))).))) | -26.3 | 67.3
GGGCGGCGAAAGCCTCCC (((.(((....))).))) | -21.9 | 61.2
GGGCGGGGAAACCCGTCC ((.((((....)))).)) | -37.3 | 65
GGGCGTGGAAACGCGTCC ((.((.(....).)).)) | -12.9 | 50.7
GGGCTACCGAAAGGTCCC (((..(((....)))))) | -18.8 | 39.4
GGGCTAGAAATAGCCC ((((((....)))))) | -30.3 | 64
GGGCTAGGAAACTAGCTC (.(((((....))))).) | -28.9 | 50.9
GGGCTAGGAAACTGGCTC (.((.((....)).)).) | -20.4 | 40.9
GGGCTCCCGAAAGGGCCC (((..(((....)))))) | -29.5 | 56
GGGCTCCGAAAGGACCCC (((.(((....))).))) | -20.5 | 53.9
GGGCTCGAAAGAGGCCC ((((((....))).))) | -14.3 | 69
GGGCTCGAAAGAGTACCC ((((((....)))..))) | -17.5 | 45
GGGCTCGAAAGAGTCCCC ((((((....)))..))) | -15.8 | 60.3
GGGCTCGGAAACGGGCTC (.((.((....)).)).) | -20.2 | 49.6
GGGCTGACGAAAGTCCCC (((..(((....)))))) | -18.1 | 42.8

Sequence | folding enthalpy [1] [kcal/mol] | Tm [2] [°C]
GGGCTGCCGAAAGGCCCC (((..(((....)))))) | -16 | 46.2
GGGCTGCGAAAGCACCC (((.(((....)))))) | -21.4 | 57.2
GGGCTGCGAAAGCACCCC (((.(((....))).))) | -18.2 | 57.3
GGGCTGGGAAACCAGTCC ((.((((....)))).)) | -42.5 | 57.3
GGGCTGGGAAACTAGCCC (((((.(....).))))) | -45.3 | 58.1
GGGCTTCGAAAGAAACCC (((.(((....))).))) | -30.2 | 49.6
GGGCTTCGAAAGAACCC (((.(((....)))))) | -28.9 | 48.6
GGGCTTGGAAACAGGCTC (.((.((....)).)).) | -24.4 | 38.3
GGGCTTGGAAACAGGTCC ((.(.((....)).).)) | -27.9 | 39.7
GGGGAAGAAATTCCCC ((((((....)))))) | -30.8 | 57.1
GGGGAAGCGAAAGCTCCC (((..(((....)))))) | -17.8 | 59.8
GGGGAAGGAAACCTCCCC (((((.(....).))))) | -43.9 | 47.8
GGGGACACGAAAGTGCCC (((..(((....)))))) | -20.5 | 55.5
GGGGACGAAAGTCCACCC ((((((....)))..))) | -11.2 | 55.2
GGGGACGAAAGTCGCCCC ((((((....)))..))) | -11 | 65.4
GGGGACGAAAGTCTTCCC ((((((....)))..))) | -17.8 | 39.3
GGGGAGCCGAAAGGCCCC (((..(((....)))))) | -13.2 | 61.9
GGGGAGGGAAACCCCCCC ((((.((....)).)))) | -34.1 | 54.5
GGGGATCGAAAGATGCCC (((.(((....))).))) | -48.8 | 59.4
GGGGATGAAAATCCCC ((((((....)))))) | -33.7 | 66.2
GGGGATGCGAAAGCACCC (((..(((....)))))) | -17.2 | 56.2
GGGGATGGAAACGTCCTC (.(((.(....).))).) | -27 | 36.1
GGGGCAGCGAAAGCTCCC (((..(((....)))))) | -16.7 | 56

Sequence | folding enthalpy [1] [kcal/mol] | Tm [2] [°C]
GGGGCCGAAAGGCCACCC ((((((....)))..))) | -10.1 | 60
GGGGCCGAAAGGCCTCCC ((((((....)))..))) | -9.22 | 54.8
GGGGCCGAAAGGCTACCC ((((((....)))..))) | -14.8 | 53.2
GGGGCGGGAAACCGCCTC (.(((((....))))).) | -12 | 60.5
GGGGCTCGAAAGAGTCCC (((.(((....))).))) | -42.8 | 67.7
GGGGGATCGAAAGATCCC (((..(((....)))))) | -8.42 | 59.9
GGGGGCGGAAACACCCCC (((((.(....).))))) | -39.3 | 56.9
GGGGGGGGAAACCTCCCC ((((.((....)).)))) | -34 | 59.9
GGGGGTCGAAAGACTCCC (((.(((....))).))) | -43.5 | 63.4
GGGGGTTCGAAAGAACCC (((..(((....)))))) | -7.33 | 58.9
GGGGTAACGAAAGTTCCC (((..(((....)))))) | -23.8 | 49.9
GGGGTAGGAAACTGCCCC ((((.((....)).)))) | -47.3 | 57.2
GGGGTAGGAAACTGTCCC (((..((....))..))) | -25.5 | 36.2
GGGGTATCGAAAGATCCC (((..(((....)))))) | -22.4 | 50.4
GGGGTCGAAAGACAACCC ((((((....)))..))) | -21.2 | 48.8
GGGGTCGAAAGACCGCCC ((((((....)))..))) | -11.3 | 52.7
GGGGTCGAAAGACGTCCC ((((((....)))..))) | -18.5 | 42.4
GGGGTCGAAAGACTACCC ((((((....)))..))) | -18 | 45.2
GGGGTCGGAAACAACCCC (((((.(....).))))) | -31.7 | 48.3
GGGGTCGGAAACGGCTCC ((.(.((....)).).)) | -42.8 | 49.6
GGGGTCTCGAAAGAGCCC (((..(((....)))))) | -28.6 | 58.9
GGGGTGGGAAACCGTCCC (((..((....))..))) | -18.5 | 45.2
